Legend:
[1] = Ratio of 5-HT concentration to 5-HIAA concentration in hippocampus region of brain; assay type: functional
Method in brief: (§1)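 Male Sprague-Dawley rats (150-250 g) given 4 mg/kg sc; killed 30 min later. Brain regions dissected, weighed, homogenized in 0.01 N HClO4, kept on ice 15 min, centrifuged 13000g 2 min. Supernatant analysed by HPLC with electrochemical detection: C-18 reverse-phase column, 0.1 M sodium phosphate mobile phase with EDTA, octanesulfonic acid, 10% MeOH, pH 3.8; glassy carbon electrode at +0.65. Compared with untreated controls by ANOVA and multiple regression.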

Rattus norvegicus [2] = species on record: Rattus norvegicus; test: Influence on 5-hydroxy tryptamine (5-HT) concentration in amygdala region of brain; assay type: functional, organism-based; method in brief: as §1
Rattus norvegicus [3] = species on record: Rattus norvegicus; test: Influence on 5-hydroxyindoleacetic acid (5-HIAA) concentration in hypothalamus region of brain; assay type: functional, organism-based; method in brief: as §1
[4] = Ratio of 5-HT concentration to 5-HIAA concentration in amygdala region of brain; assay type: functional; method in brief: as §1
Rattus norvegicus [5] = species on record: Rattus norvegicus; test: Influence on 5-hydroxyindoleacetic acid (5-HIAA) concentration in caudate region of brain; assay type: functional, organism-based; method in brief: as §1
Rattus norvegicus [6] = species on record: Rattus norvegicus; test: Influence on 5-hydroxy tryptamine (5-HT) concentration in olfactory tubercle region of brain; assay type: functional, organism-based; method in brief: as §1
Rattus norvegicus [7] = species on record: Rattus norvegicus; test: Influence on 5-hydroxy tryptamine (5-HT) concentration in septum region of brain; assay type: functional, organism-based; method in brief: as §1
[8] = Ratio of 5-HT concentration to 5-HIAA concentration in hypothalamus region of brain; assay type: functional; method in brief: as §1
Rattus norvegicus [9] = species on record: Rattus norvegicus; test: Influence on 5-hydroxyindoleacetic acid (5-HIAA) concentration in frontal cortex region of brain; assay type: functional, organism-based; method in brief: as §1
[10] = Ratio of 5-HT concentration to 5-HIAA concentration in caudate region of brain; assay type: functional; method in brief: as §1
[11] = Ratio of 5-HT concentration to 5-HIAA concentration in septum region of brain; assay type: functional; method in brief: as §1
[12] = Ratio of 5-HT concentration to 5-HIAA concentration in parietal cortex region of brain; assay type: functional; method in brief: as §1
Rattus norvegicus [13] = species on record: Rattus norvegicus; test: Influence on 5-hydroxy tryptamine (5-HT) concentration in frontal cortex region of brain; assay type: functional, organism-based; method in brief: as §1
Rattus norvegicus [14] = species on record: Rattus norvegicus; test: Influence on 5-hydroxy tryptamine (5-HT) concentration in hippocampus region of brain; assay type: functional, organism-based; method in brief: as §1
Rattus norvegicus [15] = species on record: Rattus norvegicus; test: Influence on 5-hydroxyindoleacetic acid (5-HIAA) concentration in parietal cortex region of brain; assay type: functional, organism-based; method in brief: as §1
Rattus norvegicus [16] = species on record: Rattus norvegicus; test: Influence on 5-hydroxyindoleacetic acid (5-HIAA) concentration in hippocampus region of brain; assay type: functional, organism-based; method in brief: as §1
Rattus norvegicus [17] = species on record: Rattus norvegicus; test: Influence on 5-hydroxyindoleacetic acid (5-HIAA)concentration in amygdala region of brain; assay type: functional, organism-based; method in brief: as §1
[18] = Ratio of 5-HT concentration to 5-HIAA concentration in olfactory tubercle region of brain; assay type: functional; method in brief: as §1
Rattus norvegicus [19] = species on record: Rattus norvegicus; test: Influence on 5-hydroxy tryptamine (5-HT) concentration in hypothalamus region of brain; assay type: functional, organism-based; method in brief: as §1
Rattus norvegicus [20] = species on record: Rattus norvegicus; test: Influence on 5-hydroxyindoleacetic acid (5-HIAA) concentration in olfactory tubercle region of brain; assay type: functional, organism-based; method in brief: as §1
Rattus norvegicus [21] = species on record: Rattus norvegicus; test: Influence on 5-hydroxy tryptamine (5-HT) concentration in parietal cortex region of brain; assay type: functional, organism-based; method in brief: as §1
Rattus norvegicus [22] = species on record: Rattus norvegicus; test: Influence on 5-hydroxy tryptamine (5-HT) concentration in caudate region of brain; assay type: functional, organism-based; method in brief: as §1
[23] = Ratio of 5-HT concentration to 5-HIAA concentration in frontal cortex region of brain; assay type: functional; method in brief: as §1
Rattus norvegicus [24] = species on record: Rattus norvegicus; test: Influence on 5-hydroxyindoleacetic acid (5-HIAA) concentration in septum region of brain; assay type: functional, organism-based; method in brief: as §1

Structure (SMILES): CCCN(CCC)C1CCc2cccc(O)c2C1 (centres undefined) [8-OH-DPAT]
- Ratio [1]: 2.5
- Concentration (Rattus norvegicus [2]): 4.9 nM/g
- Concentration (Rattus norvegicus [3]): 1.9 nM/g
- Ratio [4]: 5.8
- Concentration (Rattus norvegicus [5]): 2.6 nM/g
- Concentration (Rattus norvegicus [6]): 8.3 nM/g
- Concentration (Rattus norvegicus [7]): 4.5 nM/g
- Ratio [8]: 3.9
- Concentration (Rattus norvegicus [9]): 0.8 nM/g
- Ratio [10]: 1.5
- Ratio [11]: 3
- Ratio [12]: 4.1
- Concentration (Rattus norvegicus [13]): 4.2 nM/g
- Concentration (Rattus norvegicus [14]): 4.2 nM/g
- Concentration (Rattus norvegicus [15]): 0.8 nM/g
- Concentration (Rattus norvegicus [16]): 1.7 nM/g
- Concentration (Rattus norvegicus [17]): 1 nM/g
- Ratio [18]: 5.9
- Concentration (Rattus norvegicus [19]): 7.1 nM/g
- Concentration (Rattus norvegicus [20]): 1.4 nM/g
- Concentration (Rattus norvegicus [21]): 3.1 nM/g
- Concentration (Rattus norvegicus [22]): 3.6 nM/g
- Ratio [23]: 5.8
- Concentration (Rattus norvegicus [24]): 1.5 nM/g

— ChEMBL document CHEMBL1124286, “(R)-(-)-10-methyl-11-hydroxyaporphine: a highly selective serotonergic agonist” (1988)
